This is a sample that favours compounds with a hit; in the whole collection about 1.8% have one here.
CHRM5 agonist: CHRM5 agonism in calcium assay | CHO-K1 hM5 cells, Fluo-8 calcium fluorescence; 0% DMSO wells, 100% maximal acetylcholine response | activation, % at 3 µM | P08912 | actives 0.19% (n = 360,000);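 active = activation above the run's mean over test compounds plus 3 SD, cut at about 23% in these data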;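 note: signal is peak over basal fluorescence ratio across the kinetic read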
M4 PAM: potentiates acetylcholine response at human M4 receptor | P08173 | CHO-K1 hM4/Gqi5, Fluo-8 calcium fluorescence, ACh EC20; 0% = ACh EC20, 100% = maximal ACh | activation, % at 3 µM | actives 0.4% (n = 360,000);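 active = activation above its plate's cutoff, the mean activation of sample wells plus 3 SD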
Target sequence (P08173 whole entry, looked up): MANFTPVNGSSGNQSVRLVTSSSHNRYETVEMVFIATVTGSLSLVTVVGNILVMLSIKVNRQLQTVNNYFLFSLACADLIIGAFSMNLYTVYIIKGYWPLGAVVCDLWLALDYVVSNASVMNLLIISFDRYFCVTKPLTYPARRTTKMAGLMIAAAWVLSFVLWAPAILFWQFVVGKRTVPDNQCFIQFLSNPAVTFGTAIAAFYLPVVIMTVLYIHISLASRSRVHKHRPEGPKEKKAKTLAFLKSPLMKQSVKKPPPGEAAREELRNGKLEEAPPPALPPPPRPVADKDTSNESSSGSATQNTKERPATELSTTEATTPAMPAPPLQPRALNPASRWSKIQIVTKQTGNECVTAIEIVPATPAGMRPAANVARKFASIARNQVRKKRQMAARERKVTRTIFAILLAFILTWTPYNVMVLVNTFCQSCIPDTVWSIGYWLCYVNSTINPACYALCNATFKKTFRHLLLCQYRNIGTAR
CHRM4 agonist: agonists of human muscarinic M4 receptor (CHRM4); CHO-K1 hM4/Gqi5, Fluo-8 calcium fluorescence; vehicle 0%, full acetylcholine response 100%; activation, % at 3 µM; actives 0.14% (n = 360,000); AID 624127;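 active = activation above the run mean over all test wells plus 3 SD, cut at about 32% in these data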;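 note: peak over basal fluorescence ratio per well then scaled between controls; 0% = DMSO wells and 100% = acetylcholine at EC100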
M5 PAM: positive allosteric modulators of human muscarinic M5 receptor. CHO-K1 hM5, Fluo-8 calcium, ACh EC20 PAM; 0% = ACh EC20, 100% = ACh EC100. actives 0.3% (n = 360,000). activation, % at 3 µM. P08912. AID 624038;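 active = activation above the run cutoff, the mean activation of all test compounds plus 3 SD, cut at about 18% in these data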
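system = human M5 receptor in CHO-K1 cells | compound = one concentration, 3 µM final (nominal) | schedule = Post-acetylcholine fluorescence recording 140 s | signal = Fluo-8 calcium dye fluorescence, kinetic read | benchmarks = low control EC20 acetylcholine (0%), high control EC100 acetylcholine (100%) | repeats = singlicate, one well per test compound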
M5 antag: blocks acetylcholine activation of human M5 receptor; inhibition, % at 3 µM; actives 0.59% (n = 360,000); AID 624040; CHO-hM5 cells, Fluo-8 calcium fluorescence, ACh EC80;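 active = inhibition above a per-plate cutoff, the mean of that plate's test compounds plus 3 SD, cut at about 27% in these data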;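 note: 0% = acetylcholine EC80 with DMSO and 100% = DMSO without agonist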
CHRM4 antagonist: blocks acetylcholine activation of human M4 receptor; P08173; CHO-hM4 cells, ACh EC80, Fluo-8 calcium fluorescence; inhibition, % at 3 µM; actives 0.73% (n = 360,000);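 active = inhibition above its plate's cutoff, the mean inhibition of sample wells plus 3 SD, cut at about 27% in these data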;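 note: 0% = acetylcholine EC80 with DMSO and 100% = DMSO without agonist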
The depositor's hits bear a star.

SMILES	CHRM5 agonist	M4 PAM	CHRM4 agonist	M5 PAM	M5 antag	CHRM4 antagonist
CCCCS(=O)(=O)/C=C\C=C/S(=O)(=O)CCCC	8	4	4	10	14	37*
Cc1cc(Oc2ccc(N)cn2)ccc1Cl	24*	0	8	1	31*	18
CCOc1ccc(Br)cc1S(=O)(=O)NCC(c1ccc(OC)cc1)N1CCOCC1 (centres undefined)	1	5	1	-5	2	-1
CC(C)N(C)Cc1nnnn1CC(=O)NCCc1cccc(C(F)(F)F)c1	3	-4	0	22*	1	-2
COc1ccc(OCCNC(=O)C2(C)CCN2Cc2ccc(SC)cc2)cc1 (centres undefined)	-2	-8	9	-3	2	9
CCN(Cc1ccncc1)C(=O)C(CO)c1ccccc1 (centres undefined)	-1	-16	0	-19	87*	89*
O=C(NCc1ccc(F)cc1)C1CCCN(S(=O)(=O)c2cccc3nonc23)C1 (centres undefined)	3	7	3	20*	-26	-13
O=C(c1ccc(CS(=O)Cc2ccc(Cl)cc2)o1)N1CCN(C2CCCCC2)CC1 (centres undefined)	-3	-1	0	2	9	-12
COc1ccc(CNC2CCCc3ccccc32)cc1OC (centres undefined)	-3	5	2	-2	-6	-17
c1ccc(-c2nc3ccccc3[nH]2)cc1	1	-1	1	1	-7	-4
CC1=C(C(=O)NCc2ccco2)C2(CCC(C)CC2)OC1=O (centres undefined)	2	1	1	1	-4	-11
CN(C)CCCn1c(=O)n(Cc2ccco2)c(=O)c2c3c(sc21)CCCCC3	-3	-7	1	18*	-9	-1
O=S(=O)(C/C(=C/CO)S(=O)(=O)c1ccccc1)c1ccccc1	0	1	0	2	3	30*
C#CC[N+]1(CC#Cc2ccccc2)CCCC1	-7	-5	1	-13	0	2
COc1ccc(-n2nnnc2C(c2ccccc2)N2CCN(C/C=C/c3ccccc3)CC2)cc1 (centres undefined)	-8	-16	3	-22	72*	32*
COc1cc(OC)nc(NC(=O)CSc2nnc(-c3ccccc3)n2C2CCCCC2)n1	0	7	2	25*	15	-6
Cc1c(C(=O)OC(C)CCN(C)C)oc2ccccc12 (centres undefined)	-5	-21	1	-13	7	31*
CCN1CCN(c2ccc(NC(=O)COc3ccccc3Cl)cc2)CC1	-8	-9	1	-7	0	10
O=C(Nc1cc(S(=O)(=O)N2CCCCC2)ccc1O)c1ccccc1NS(=O)(=O)c1ccc(F)cc1	0	-7	1	-6	13	5
CCOC(=O)c1cnc2ccc(Cl)cc2c1NCCN(C)C	-2	27*	4	0	5	4
O=C(NCc1ccc2c(c1)OCO2)Nc1ccc([N+](=O)[O-])cc1	3	-12	12	-18	38*	9
CN(CC/C=C1/c2ccccc2CSc2ccccc21)CCCO	-6	-38	7	-20	44*	65*
CCN(CC)CCOC(=O)C1(c2ccccc2)CCOCC1	-11	0	0	-18	-5	2
COC(C[C@@H](O)[C@H](C)[C@@H](O)COCc1ccccc1)OC	-3	-11	3	-14	5	36*
COc1cccc(CN(CC(=O)NCc2ccccc2)C(=O)c2csnn2)c1	-1	3	3	-3	-1	-6
SMILES	CHRM5 agonist	M4 PAM	CHRM4 agonist	M5 PAM	M5 antag	CHRM4 antagonist
CCN(CC(=O)Nc1cc(Cl)ccc1C)C(=O)C1CCN(c2ncnc3sc(C)c(C)c23)CC1	2	-13	18	-18	27*	15
O=C(O)c1cccc2c1-c1ccccc1/C2=N\Nc1ccccc1	-3	1	1	3	1	-8
C=CCn1nc(-c2ccccc2)cc1C(=O)OCC	5	19	-2	21*	-5	-13
COC(=O)C1=NN(c2ccccc2)C2(S1)SC(C(C)=O)=C(C)N2c1ccccc1 (centres undefined)	-9	14	-1	13	-2	-2
O=C(Nc1nc2ccccc2n1CCN1CCOCC1)c1ccc(COc2ccccc2Br)o1	-4	-8	8	-13	18	43*
O=C(O)c1cc(Cl)c(Cl)cc1C(=O)NCc1ccco1	2	-1	0	-5	8	-4
Cc1c(Cl)cccc1-n1cnc(=O)c2ccccc21	4	0	1	6	-8	-18
COc1ccc(NC(=O)C2(C)Cc3c(-c4ccc(N(C)C)cc4)ccnc3O2)cc1OC (centres undefined)	-2	3	-2	0	-1	10
CC(C)CC[n+]1ccccc1/C=C/c1ccc(N(C)C)cc1	4	-8	6	-6	29*	21
C[C@@H](NC(=O)Cn1cnc2c(OCc3ccccc3)ncnc21)c1cccc2ccccc12	6	56*	14	3	-4	57*
COc1ccc(Nc2ncc(C(=O)N3CCN(Cc4ccccc4)CC3)c3ccccc23)cc1	4	-28	23	-19	20	28*
O=C(Nc1ccc2ccccc2c1)OC1CCS(=O)(=O)C1 (centres undefined)	5	0	7	-9	4	3
Brc1ccc(CNc2ccc3ncccc3c2)cc1	-13	-12	8	-24	32*	25
COC(=O)c1ccc2cn[nH]c2c1	2	-1	0	-1	2	-4
CSc1cccc(NC(=O)CCNS(=O)(=O)c2ccc3[nH]c(=O)oc3c2)c1	0	1	1	5	-8	8
Cc1cc(C)nc(CCNC(=O)c2cc(COc3ccccc3)on2)n1	0	-4	1	-1	1	7
CCCn1nc(C(=O)OCC(=O)c2ccccc2)c2ccccc2c1=O	-2	-5	1	-5	7	-5
O=C(N/C(=C/c1ccc(Cl)cc1)c1nc2ccccc2[nH]1)c1ccco1	3	-10	3	-1	-5	0
Cc1cc(Nc2ccccc2)nc(NCc2ccccc2)n1	5	-11	13	-14	30*	22
COc1ccc(C2=C(C)C(N3CCN(C(=O)c4ccco4)CC3)=NS2(=O)=O)cc1	-1	0	0	3	5	8
Nc1nc(-c2ccccn2)nc(N)c1Cc1ccc(Cl)cc1Cl	16	-12	30	18	2	81*
CCCc1nnc(SCc2ccc(C(=O)OC)o2)n1N	0	1	1	3	-1	-1

Source: PubChem
